Bioassay records from PubChem.
Hits are enriched below; roughly 3.5% of the tested compounds scored in any of these assays.
MrgX1 PAM – allosterically activates human MrgX1 receptor signaling. Q96LB2. MrgX1-HEK293, Fluo-4 calcium flux, FDSS; hits give high values. B-score at 10 µM. actives 0.63% (n = 310,000). AID 588675;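 active = plate-corrected calcium response at least 3 library SD above typical, normal starting fluorescence, not activating the receptor alone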;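 also: compound read alongside a low EC10 to EC30 dose of BAM8-22 agonist; peak minus trough fluorescence over baseline measured at the second addition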
Target sequence (Q96LB2 whole entry, looked up): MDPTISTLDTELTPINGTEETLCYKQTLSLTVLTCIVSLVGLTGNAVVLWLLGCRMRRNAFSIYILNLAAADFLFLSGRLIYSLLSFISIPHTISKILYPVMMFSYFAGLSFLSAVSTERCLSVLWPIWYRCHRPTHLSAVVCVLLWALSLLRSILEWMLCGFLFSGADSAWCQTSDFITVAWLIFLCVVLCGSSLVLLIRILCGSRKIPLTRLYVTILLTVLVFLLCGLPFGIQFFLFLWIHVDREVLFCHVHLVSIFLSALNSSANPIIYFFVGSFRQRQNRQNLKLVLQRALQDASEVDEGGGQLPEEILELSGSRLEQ
MrgX1 antagonist – antagonists of human MrgX1 receptor | Q96LB2 | MRGX1-HEK293 calcium flux, Fluo-4, BAM8-22 antagonism; hits give low values | actives 1.3% (n = 310,000) | B-score at 10 µM;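 active = calcium-response B-score plate-corrected more than 3 library SD below zero, starting fluorescence within 5 deviations, no agonist response on first addition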;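 also: peak minus trough fluorescence over baseline after final BAM8-22 challenge near maximal dose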
MrgX1 agonist – agonists of human MrgX1 receptor; actives 0.44% (n = 310,000); B-score at 10 µM; Q96LB2; MrgX1-HEK293 cells, Fluo-4 calcium fluorescence, agonist mode; hits give high values;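 active = calcium response B-score plate-corrected fluorescence ratio at least 3 library SD, with starting fluorescence B-score inside 5 SD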
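Assay system: MrgX1-expressing HEK293 cells / Amount: fifteen thousand cells per well / Doses: test compound in the initial addition of three / Timing: cells plated overnight, dye loaded 0.5 h 37 °C, 0.5 h room temperature / Technique: kinetic calcium dye fluorescence, Fluo-4 NW / Control set: positive and negative controls per plate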
RGS4 block – human RGS4 inhibition; P49798; HEK293 M3R/RGS4 inducible, Fluo-4 calcium flux; hits give high values; triggered by carbachol at its EC20; B-score at 10 µM; actives 0.45% (n = 310,000);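 active = B-score, a plate-corrected calcium signal, over three deviations above library mean, with baseline fluorescence within five deviations of library mean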;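 also: RGS4 expression induced by doxycycline in cells with stable M3 receptor; B-score is computed from the integrated fluorescence ratio over baseline after carbachol; higher B-score means a larger calcium signal and so more RGS4 inhibition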
Target sequence (P49798 whole entry, looked up): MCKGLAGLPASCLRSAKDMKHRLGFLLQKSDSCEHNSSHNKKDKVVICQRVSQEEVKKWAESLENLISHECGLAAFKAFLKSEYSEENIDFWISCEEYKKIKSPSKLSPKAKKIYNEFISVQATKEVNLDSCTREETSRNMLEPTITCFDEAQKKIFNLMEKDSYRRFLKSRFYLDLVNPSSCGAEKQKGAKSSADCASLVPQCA
RGS4 pot – potentiators or activators of RGS4; AID 463111; B-score at 10 µM; actives 0.92% (n = 310,000); HEK293 M3R/inducible RGS4, carbachol calcium flux Fluo4; hits give low values;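 active = B-score of the integrated calcium signal more than 4 SD below the library mean, with starting fluorescence not abnormally high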;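 also: negative B-score means reduced calcium response which marks RGS4 activation or potentiation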
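test system = HEK293 cells with stable M3R and inducible RGS4 | schedule = recording 10 s baseline at 1 Hz, 100 s post-agonist | technique = Fluo4-AM (2 µM) calcium-flux fluorescence, kinetic read | measure = Agonist-evoked peak-minus-minimum fluorescence over baseline, integrated ratio, B score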
MrgX1 ant reconf – reconfirmed antagonist of human MrgX1 receptor signaling | MrgX1-HEK293, BAM8-22 calcium flux, Fluo-4; hits give low values | actives 19% (n = 2,300) | shares compounds with MrgX1 antagonist | remaining BAM8-22 calcium response % of control (hits give low values), % at 10 µM;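 active = remaining agonist calcium response no higher than 100% minus 3 SD of agonist-only control wells, with starting fluorescence near control levels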;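 also: agonist BAM8-22 given at a near maximal EC90 to ECmax level; peak minus minimum fluorescence divided by baseline after agonist addition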
HEK293 Ca flux – activity in parental HEK293 cells lacking MrgX1 | actives 2% (n = 4,000) | shares compounds with MrgX1 antagonist | Fluo-4 calcium fluorescence, FDSS | AID 624111 | fluorescence ratio F(max-min)/F0 at 10 µM;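 active = duplicate-averaged calcium fluorescence ratio at least three times the standard deviation of buffer wells, a nonspecific response in parental cells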
HEK293 Ca counter – MrgX1 allosteric activator counter-screen hit in parental HEK293 cells | actives 0.4% (n = 4,000) | fluorescence ratio F(max-min)/F0 at 10 µM | parental HEK293 calcium flux, Fluo-4 fluorescence ratio; hits give high values | shares compounds with MrgX1 antagonist | AID 624114;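 active = calcium fluorescence ratio, averaged over duplicates, at least 3 SD of the buffer-well ratio, meaning a nonspecific response in receptor-free cells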;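 also: untransfected parental HEK293 lacking MrgX1 used as counterscreen for MrgX1 allosteric activators; fluorescence change taken during the second addition on a kinetic imager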
HEK293 Ca cntr2 – MrgX1 activator counter-screen hit in parental HEK293 cells; shares compounds with MrgX1 antagonist; Fluo-4 calcium fluorescence (FDSS); hits give high values; fluorescence ratio F(max-min)/F0 at 10 µM; actives 8.7% (n = 4,000);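 active = calcium fluorescence ratio at least three times the spread of buffer wells, meaning a non-specific response in parental cells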
* marks the source's active call; other numbers are inactive results.

For CCn1c(SCC(=O)c2ccc3c(c2)OCCO3)nnc1C(C)C the results were MrgX1 PAM inactive, MrgX1 antagonist -4.65*, MrgX1 agonist inactive, MrgX1 ant reconf inactive, HEK293 Ca flux inactive, HEK293 Ca counter inactive and HEK293 Ca cntr2 inactive.
Screening O=C1CCc2cc(S(=O)(=O)NC3CCCCC3)cc3c2N1CC3 returned MrgX1 PAM inactive, MrgX1 antagonist inactive, MrgX1 agonist inactive, RGS4 block inactive and RGS4 pot inactive.
O=C1COc2ccccc2N1Cc1c(F)cccc1Cl was read as MrgX1 PAM inactive, MrgX1 antagonist inactive, MrgX1 agonist inactive, RGS4 block inactive and RGS4 pot inactive.
CCOc1cc(/C=N/NC(=O)c2ccc(CN3CCOCC3)cc2)ccc1OC was read as MrgX1 PAM inactive, MrgX1 antagonist inactive, MrgX1 agonist inactive, RGS4 block inactive and RGS4 pot inactive.
Screening Cc1ccc(C(=O)NCCc2nnc3ccc(SCC(=O)Nc4c(C)cc(C)cc4C)nn23)cc1 returned MrgX1 PAM inactive, MrgX1 antagonist -5.69*, MrgX1 agonist inactive, RGS4 block inactive, RGS4 pot inactive, MrgX1 ant reconf inactive, HEK293 Ca flux inactive, HEK293 Ca counter inactive and HEK293 Ca cntr2 inactive.
For Cn1cc(S(=O)(=O)CC(=O)Nc2ccc(Br)cc2)c2ccccc21 the results were MrgX1 PAM inactive, MrgX1 antagonist -6.08*, MrgX1 agonist inactive, RGS4 block inactive, RGS4 pot inactive, MrgX1 ant reconf inactive, HEK293 Ca flux inactive, HEK293 Ca counter inactive and HEK293 Ca cntr2 inactive.
For CC(=O)Nc1ccc(S(=O)(=O)NC2(C(F)(F)F)NC(=O)N(Cc3ccccc3)C2=O)cc1 (stereo not given) the results were MrgX1 PAM inactive, MrgX1 antagonist inactive, MrgX1 agonist inactive, RGS4 block inactive and RGS4 pot inactive.
C(=C\c1ccccn1)/c1cccnc1 was read as RGS4 block inactive and RGS4 pot inactive.
For CCn1c(C)c(C(C)=O)c(N2CCN(c3ccccc3)CC2)nc1=S the results were MrgX1 PAM inactive, MrgX1 antagonist -8.89*, MrgX1 agonist inactive, RGS4 block inactive, RGS4 pot inactive, MrgX1 ant reconf inactive, HEK293 Ca flux inactive, HEK293 Ca counter inactive and HEK293 Ca cntr2 inactive.
`Nc1nc(Cl)nc2c1ncn2C1CC(O)C(CO)O1` (stereo not given) gave MrgX1 PAM inactive, MrgX1 antagonist -5.13*, MrgX1 agonist inactive, RGS4 block inactive, RGS4 pot inactive, MrgX1 ant reconf inactive, HEK293 Ca flux inactive, HEK293 Ca counter inactive and HEK293 Ca cntr2 inactive.
For COc1ccc(S(=O)(=O)NC(N)=NCCc2ccc(OC)c(OC)c2)cc1 the results were MrgX1 PAM inactive, MrgX1 antagonist -7.38*, MrgX1 agonist inactive, RGS4 block inactive, RGS4 pot inactive, MrgX1 ant reconf inactive, HEK293 Ca flux inactive, HEK293 Ca counter inactive and HEK293 Ca cntr2 inactive.
`Cc1cc(C)cc(-n2c(C)cc(/C=N/NC(=O)c3ccncc3)c2C)c1` gave MrgX1 PAM inactive, MrgX1 antagonist inactive, MrgX1 agonist inactive, RGS4 block inactive and RGS4 pot inactive.
